Experimental data: ChEMBL document CHEMBL4819119, “Design and evaluation of 1,2,3-dithiazoles and fused 1,2,4-dithiazines as anti-cancer agents” (Bioorg Med Chem Lett, 2021)

Tests used:
MCF7 = assay: Cytotoxicity against human MCF7 cells assessed as reduction in cell viability incubated for 72 hrs by alamar blue assay; type: functional, cell-based; details: MCF7, 72 h
How it was run: (§1)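 Cells seeded in 384-well plates and dosed 24 h after plating, in quadruplicate. Viability was read by alamarBlue fluorescence at 72 h. IC50 came from nonlinear regression as the mean of 4 replicates. Growth media carried 10% FBS and 1% pen/strep: UCH1/UCH2 in 4:1 IMDM:RPMI-1640 in gel-coated flasks; A431, PANC1 and WS1 in DMEM; DU145 and MCF7 in MEM; 5637 in RPMI-1640.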

[1] = Cytotoxicity against human UCH1 cells assessed as reduction in cell viability incubated for 72 hrs by alamar blue assay; type: functional, cell-based; details: UCH1, 72 h; how it was run: as §1
DU-145 = assay: Cytotoxicity against human DU-145 cells assessed as reduction in cell viability incubated for 72 hrs by alamar blue assay; type: functional, cell-based; details: DU-145, 72 h; how it was run: as §1
[2] = Cytotoxicity against human UCH2 cells assessed as reduction in cell viability incubated for 72 hrs by alamar blue assay; type: functional, cell-based; details: UCH2, 72 h; how it was run: as §1
[3] = Cytotoxicity against human WS1 cells assessed as reduction in cell viability incubated for 72 hrs by alamar blue assay; type: cell-based; details: WS1, 72 h; how it was run: as §1
5637 = assay: Cytotoxicity against human 5637 cells assessed as reduction in cell viability incubated for 72 hrs by alamar blue assay; type: functional, cell-based; details: Homo sapiens, 5637, 72 h; how it was run: as §1
A-431 = assay: Cytotoxicity against human A-431 cells assessed as reduction in cell viability incubated for 72 hrs by alamar blue assay; type: functional, cell-based; details: A-431, 72 h; how it was run: as §1
PANC-1 = assay: Cytotoxicity against human PANC1 cells assessed as reduction in cell viability incubated for 72 hrs by alamar blue assay; type: functional, cell-based; details: PANC-1, 72 h; how it was run: as §1
[4] = system: Feline immunodeficiency virus; assay: Antiviral activity against Feline immunodeficiency virus; type: functional, organism-based

| SMILES | IC50 (MCF7) | IC50 [1] | IC50 (DU-145) | IC50 [2] | IC50 [3] | IC50 5637 | IC50 (A-431) | IC50 (PANC-1) | EC50 [4] |
| --- | --- | --- | --- | --- | --- | --- | --- | --- | --- |
| Clc1nss/c1=N\c1ccc(Br)cc1 | 11 µM | 43 µM | 48 µM | 51 µM | > 100 µM | 36 µM | > 100 µM | 35 µM | – |
| Clc1nss/c1=N\c1nccs1 | 45 µM | 10 µM | 8.1 µM | 22 µM | 24 µM | 15 µM | 17 µM | 24 µM | – |
| Cc1cc(/N=c2\ssnc2Cl)n[nH]1 | 18 µM | 33 µM | 14 µM | 18 µM | 40 µM | 20 µM | 69 µM | 27 µM | – |
| CCOC(=O)c1c2nssc-2c(Cl)c1Cl | – | – | – | – | – | – | – | – | 0.31 µM |
| CCOC(=O)c1c2n[se]sc-2c(Cl)c1Cl | – | – | – | – | – | – | – | – | 0.082 µM |
| Cc1nn(C)c2c1SSC(C#N)=N2 | > 100 µM | > 100 µM | 40 µM | > 100 µM | > 100 µM | 81 µM | > 100 µM | > 100 µM | – |
| N#Cc1cc(Br)ccc1/N=c1\ssnc1N1CCN(CCCl)CC1 | 4.1 µM | 32 µM | 15 µM | 23 µM | > 100 µM | 8 µM | > 100 µM | 18 µM | – |
| Clc1nss/c1=N\c1cccc(Br)c1 | 6.7 µM | 40 µM | 27 µM | 59 µM | 94 µM | 53 µM | > 100 µM | 38 µM | – |
| N#CC1=Nc2c(c(-c3ccccc3)nn2-c2ccccc2)SS1 | 36 µM | 55 µM | 16 µM | 68 µM | > 100 µM | 14 µM | 72 µM | 75 µM | – |
| CSc1ccc(/N=c2\ssnc2Cl)cc1 | 36 µM | 38 µM | 14 µM | 37 µM | 66 µM | 34 µM | 51 µM | 86 µM | – |
| N#CSCCN1CCN(c2nssc2=O)CC1 | 5.4 µM | 12 µM | 3.3 µM | 14 µM | 17 µM | 39 µM | 25 µM | 11 µM | – |
| O=C(OCCN1CCN(c2nss/c2=N\c2ccccc2)CC1)c1ccccc1 | 17 µM | 23 µM | 30 µM | 34 µM | 38 µM | 13 µM | 36 µM | 60 µM | – |
| Cc1cc(OC(F)(F)F)ccc1/N=c1\ssnc1Cl | 43 µM | 57 µM | 18 µM | 87 µM | > 100 µM | 47 µM | > 100 µM | 76 µM | – |
| c1ccc(/N=c2\ssnc2N2CCN(CCNc3ccccc3)CC2)cc1 | 10 µM | 25 µM | 55 µM | 21 µM | 55 µM | 18 µM | 87 µM | 67 µM | – |
| O=S(=O)(Nc1nccs1)c1ccc(/N=c2\ssnc2Cl)cc1 | 49 µM | 30 µM | 92 µM | 36 µM | > 100 µM | 27 µM | > 100 µM | 97 µM | – |
| Clc1nss/c1=N\c1cc(-c2ccccc2)n[nH]1 | 9.3 µM | 59 µM | 11 µM | 38 µM | > 100 µM | 16 µM | > 100 µM | 23 µM | – |
| O=C1c2ccccc2C(=O)N1CCN1CCN(c2nssc2=S)CC1 | 51 µM | 46 µM | 23 µM | > 100 µM | > 100 µM | 25 µM | > 100 µM | 73 µM | – |
| Cc1cc(/N=c2\ssnc2Cl)n(Cc2ccccc2)n1 | 18 µM | 33 µM | 10 µM | 30 µM | 15 µM | 2.1 µM | 27 µM | 26 µM | – |
